Test results published in ChEMBL document CHEMBL1126297, “Synthesis and evaluation of analogues of (Z)-1-(4-methoxyphenyl)-2-(3,4,5-trimethoxyphenyl)ethene as potential cytotoxic and antimitotic agents” (J Med Chem, 1992).
pEC50, pIC50: −log10 of the molar value.

Tests used:
Type in all cases: functional
MCF7 = assay: Cytotoxicity against human MCF-7 breast cancer cell line.; conditions: read-out: ED50 (the source's name)
Outline: (§1)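 MTT colorimetric assay run in the Purdue Cell Culture Laboratory. Poorly water-soluble compounds were serially diluted in DMSO and added as 0.5 μL aliquots per well. Cells were incubated with compound for 6 days before MTT was added. […] The reported ED50 is the mean of two determinations.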

MLM [1] = assay: Cytotoxicity against human MLM melanoma cell line.; conditions: read-out: ED50 (the source's name); outline: as §1
SK-MEL-5 = assay: Compound was evaluated for cytotoxicity against human SKMEL-5 melanoma cell line.; conditions: read-out: ED50 (the source's name); outline: as §1
A549 = assay: Compound was evaluated for cytotoxicity against human A-549 non-small cell lung cancer cell line.; conditions: read-out: ED50 (the source's name); outline: as §1
HT-29 = assay: Cytotoxicity against human HT-29 colon cell line.; conditions: read-out: ED50 (the source's name); outline: as §1
Bos taurus = organism: Bos taurus; assay: Inhibition of tubulin polymerization
Outline: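 Bovine brain tubulin, purified to electrophoretic homogeneity, was preincubated at 37 °C with a range of compound concentrations and then chilled on ice. GTP was added and polymerization followed at 37 °C by turbidity at 350 nm. Extent was read at 20 min against two controls per experiment, and IC50 was determined graphically. Actives were run in ≥3 independent assays, inactives (IC50 > 40 μM) in ≥2.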

MLM [2] = assay: Compound was evaluated for cytotoxicity against human MLM melanoma cell line.; conditions: read-out: ED50; outline: as §1

Structure (SMILES)	pEC50 (MCF7)	pEC50 (MLM [1])	pEC50 (SK-MEL-5)	pEC50 (A549)	pEC50 (HT-29)	pIC50 (Bos taurus)	pEC50 (MLM [2])
COc1ccc(/C=C\c2cc(OC)c(O[Si](C)(C)C(C)(C)C)c(OC)c2)cc1	< 4.60	< 4.60	< 4.60	< 4.60	5.05	< 4.40	–
CCc1ccc(CCc2cc(OC)c(OC)c(OC)c2)cc1	6.80	6.57	7.33	7.06	7.80	4.74	–
COc1cc(CCc2ccc(SC)cc2)cc(OC)c1OC	6.70	5.89	6.62	6.82	6.40	< 4.40	–
COc1ccc(CC(C#N)c2cc(OC)c(OC)c(OC)c2)cc1 (stereo unspecified)	5.85	5.80	5.39	5.02	5.12	4.96	–
COc1ccc(Cc2c3cc(OC)c(OC)c(OC)c3cc[n+]2C)cc1	< 4.60	< 4.60	5.68	4.71	4.69	< 4.40	–
CCCOc1ccc(/C=C/c2cc(OC)c(OC)c(OC)c2)cc1	4.90	< 4.60	< 4.60	5.04	< 4.60	< 4.40	–
COc1cc(/C=C/c2ccc(C)cc2)cc(OC)c1OC	5.72	5.20	6.10	5.96	6.05	< 4.40	–
COc1ccc(/C=C/c2cc(OC)c(O[Si](C)(C)C(C)(C)C)c(OC)c2)cc1	< 4.60	< 4.60	< 4.60	< 4.60	< 4.60	< 4.40	–
COc1ccc(CC2NCCc3c2cc(OC)c(OC)c3OC)cc1 (stereo unspecified)	< 4.60	< 4.60	< 4.60	4.71	4.69	< 4.40	–
CCN(CC)CCOc1ccc(CCc2cc(OC)c(OC)c(OC)c2)cc1	5.37	< 4.60	5.07	5.17	5.28	< 4.40	–
CCc1ccc(/C=C\c2cc(OC)c(OC)c(OC)c2)cc1	7.14	8.12	9.07	7.92	8.57	5.47	–
COc1ccc(C2Cc3cc(OC)c(OC)c(OC)c3C2=O)cc1 (stereo unspecified)	< 4.60	< 4.60	< 4.60	< 4.60	< 4.60	< 4.40	–
CCc1ccc(/C=C/c2cc(OC)c(OC)c(OC)c2)cc1	5.92	6.66	6.77	6.89	6.96	< 4.40	–
COc1ccc(/C=C\c2ccc(OC)c(OC)c2)cc1 [7Z-3,4,4'-TRIMETHOXYSTILBENE]	< 4.60	< 4.60	< 4.60	< 4.60	< 4.60	4.74	–
COc1ccc(/C=C\c2cc(OC)cc(OC)c2)cc1 [8Z-3,4',5-TRIMETHOXYSTILBENE]	6.80	7.01	6.38	6.89	6.47	5.42	–
COc1cccc2c1C(=O)c1c(O)c3c(c(O)c1C2=O)C[C@@](O)(C(=O)CO)C[C@@H]3O[C@H]1C[C@H](N)[C@H](O)[C@H](C)O1 [DOXORUBICIN]	7.51	–	7.49	7.54	7.26	–	6.89
COc1ccc(/C=C/c2cc(OC)cc(OC)c2)cc1 [TRISMETHOXYRESVERATROL]	5.01	< 4.60	6.06	5.12	5.16	< 4.40	–
